Laboratory results published in ChEMBL document CHEMBL3600299, “Identification of alpha-substituted acylamines as novel, potent, and orally active mGluR5 negative allosteric modulators” (Bioorg Med Chem Lett, 2015).
Activity calls are given as the source filed them.

These compounds were tested on Mus musculus (assay: Effect on basal rectal temperature in mouse model of stress-induced hyperthermia at 0.1 to 1 mg/kg, po dosed 1 hr before first rectal temperature measurement). Conditions: in vivo.
Type: ADME, organism-based
Summary of the method: (§1)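 Mice dosed orally with test article in 0.5% methylcellulose vehicle 1 h before first rectal temperature (T1); second rectal temperature (T2) taken 10 min after T1. Basal temperature from T1; SIH response defined as T2–T1. Mean ± SEM, n = 10 per group; one-tailed Williams' test vs vehicle, p <0.025.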

| SMILES | Activity |
| --- | --- |
| C=CC[C@@H](NC(=O)c1nccs1)c1cnc(Nc2ccc(C)nc2)c(Cl)c1 | Non-toxic |

The compounds below were run against T1, Metabotropic glutamate receptor 5 (Homo sapiens, UniProt P41594) (assay: Negative allosteric modulator activity against human mGluR5 expressed in HEK293 cells assessed as inhibition of glutamate-induced inositol phosphate accumulation by IP-one HTRF assay). Conditions: not given.
Type: functional, cell-based
Summary of the method: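 HEK293 cells stably expressing human mGluR5 incubated 60 min with 2.5 lmol/L glutamate, with or without compound. Glutamate-induced inositol phosphate (IP1) accumulation read by IP-One HTRF kit.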
Target sequence in this assay (P41594 whole entry): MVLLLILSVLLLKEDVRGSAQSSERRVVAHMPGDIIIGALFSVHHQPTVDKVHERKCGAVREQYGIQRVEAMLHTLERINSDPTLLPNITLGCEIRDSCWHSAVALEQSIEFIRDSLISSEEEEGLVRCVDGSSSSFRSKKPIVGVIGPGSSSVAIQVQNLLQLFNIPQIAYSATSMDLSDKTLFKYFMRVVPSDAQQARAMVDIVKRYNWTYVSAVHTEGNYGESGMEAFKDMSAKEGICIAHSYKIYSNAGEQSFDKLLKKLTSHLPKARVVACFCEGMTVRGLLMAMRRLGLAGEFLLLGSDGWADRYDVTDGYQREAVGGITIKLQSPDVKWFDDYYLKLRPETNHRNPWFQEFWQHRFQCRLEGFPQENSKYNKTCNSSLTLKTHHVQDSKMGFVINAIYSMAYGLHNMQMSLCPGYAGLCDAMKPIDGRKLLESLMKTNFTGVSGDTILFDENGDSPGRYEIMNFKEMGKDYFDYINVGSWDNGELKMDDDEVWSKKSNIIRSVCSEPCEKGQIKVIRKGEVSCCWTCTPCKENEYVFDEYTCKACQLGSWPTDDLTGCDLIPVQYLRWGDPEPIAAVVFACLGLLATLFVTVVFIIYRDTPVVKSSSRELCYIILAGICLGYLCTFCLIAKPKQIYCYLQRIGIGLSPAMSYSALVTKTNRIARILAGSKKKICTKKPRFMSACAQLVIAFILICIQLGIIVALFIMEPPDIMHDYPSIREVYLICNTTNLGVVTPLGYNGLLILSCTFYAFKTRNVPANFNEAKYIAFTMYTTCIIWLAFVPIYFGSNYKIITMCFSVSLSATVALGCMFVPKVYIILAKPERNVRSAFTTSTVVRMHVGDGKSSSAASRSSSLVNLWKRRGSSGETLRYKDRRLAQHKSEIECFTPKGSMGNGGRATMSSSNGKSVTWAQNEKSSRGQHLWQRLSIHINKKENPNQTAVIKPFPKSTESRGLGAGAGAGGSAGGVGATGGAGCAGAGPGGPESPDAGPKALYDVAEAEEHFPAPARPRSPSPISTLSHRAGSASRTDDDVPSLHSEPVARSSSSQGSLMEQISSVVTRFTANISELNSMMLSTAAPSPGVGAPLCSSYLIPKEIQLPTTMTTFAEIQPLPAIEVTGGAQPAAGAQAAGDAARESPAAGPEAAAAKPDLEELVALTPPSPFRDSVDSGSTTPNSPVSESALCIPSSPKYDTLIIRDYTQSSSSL

| SMILES | IC50 |
| --- | --- |
| CCCC[C@@H](NC(=O)c1nccs1)c1cnc(Nc2ccc(C)nc2)c(Cl)c1 | 0.0309 µM |
| CCCN(Cc1cnc(Nc2ccc(C)nc2)c(Cl)c1)C(=O)c1nccs1 | 0.584 µM |
| CCCC(NC(=O)c1nccs1)c1cnc(Nc2ccc(C)nc2)c(Cl)c1 (stereo not given) | 0.0287 µM |
| CCC[C@@H](NC(=O)c1cscn1)c1cnc(Nc2ccc(C)nc2)c(Cl)c1 | 0.0312 µM |
| CCC[C@@H](NC(=O)c1ccccn1)c1cnc(Nc2ccc(C)nc2)c(Cl)c1 | 0.0278 µM |
| CCC[C@@H](NC(=O)c1nccs1)c1cnc(Nc2cnc(C)nc2)c(Cl)c1 | 0.0439 µM |
| Cc1ccc(Nc2ncc([C@H](NC(=O)c3nccs3)C(C)C)cc2Cl)cn1 | 0.0075 µM |
| C/C=C/C[C@@H](NC(=O)c1nccs1)c1cnc(Nc2ccc(C)nc2)c(Cl)c1 | 0.0088 µM |
| CCC[C@@H](NC(=O)c1cocn1)c1cnc(Nc2ccc(C)nc2)c(Cl)c1 | 0.0233 µM |
| Cc1ccc(Nc2ncc([C@H](NC(=O)c3nccs3)C(C)(C)C)cc2Cl)cn1 | 0.0309 µM |
| CCC[C@@H](NC(=O)c1ncco1)c1cnc(Nc2ccc(C)nc2)c(Cl)c1 | 0.0422 µM |
| CCC[C@@H](NC(=O)c1nccs1)c1cnc(Nc2ccc(OC)nc2)c(Cl)c1 | 0.0133 µM |
| Cc1ccc(Nc2ncc([C@@H](Cc3ccccc3)NC(=O)c3nccs3)cc2Cl)cn1 | 0.0555 µM |
| CCC[C@@H](NC(=O)c1nccs1)c1cnc(Nc2cnc(C)s2)c(Cl)c1 | 0.06 µM |
| CCC[C@@H](NC(=O)c1nccs1)c1cnc(Nc2cccnc2)c(Cl)c1 | 0.0714 µM |
| Cc1ccc(Nc2ncc([C@@H](NC(=O)c3nccs3)C(C)C)cc2Cl)cn1 | 1.05 µM |
| CCC[C@@H](NC(=O)c1nccs1)c1cnc(Nc2ccc(F)nc2)c(Cl)c1 | 0.0128 µM |
| CCC[C@@H](NC(=O)c1nc(C)cs1)c1cnc(Nc2ccc(C)nc2)c(Cl)c1 | 0.01 µM |

Other lines, results leading:

| IC50 | SMILES |
| --- | --- |
| 0.0378 µM | Cc1ccc(Nc2ncc([C@H](NC(=O)c3nccs3)C3CCCCC3)cc2Cl)cn1 |
| 0.0097 µM | Cc1ccc(Nc2ncc([C@H](NC(=O)c3nccs3)C3CC3)cc2Cl)cn1 |
| 0.182 µM | Cc1ccc(Nc2ncc(C3CCCN3C(=O)c3nccs3)cc2Cl)cn1 (stereo not given) |
| 0.0082 µM | CCC[C@@H](NC(=O)c1nccs1)c1cnc(Nc2ccc(C)nc2)c(Cl)c1 |
| 0.0166 µM | Cc1ccc(Nc2ncc([C@H](NC(=O)c3nccs3)C3CCCC3)cc2Cl)cn1 |
| 0.978 µM | CCC[C@H](NC(=O)c1nccs1)c1cnc(Nc2ccc(C)nc2)c(Cl)c1 |
| > 1 µM | Cc1ccc(Nc2ncc([C@@H](NC(=O)c3nccs3)C3CCC3)cc2Cl)cn1 |
| 0.0093 µM | Cc1ccc(Nc2ncc([C@H](NC(=O)c3nccs3)C3CCC3)cc2Cl)cn1 |
| 0.0024 µM | C=CC[C@@H](NC(=O)c1nccs1)c1cnc(Nc2ccc(C)nc2)c(Cl)c1 |
| 0.0559 µM | COC[C@H](NC(=O)c1nccs1)c1cnc(Nc2ccc(C)nc2)c(Cl)c1 |
| 0.0154 µM | CC[C@@H](NC(=O)c1nccs1)c1cnc(Nc2ccc(C)nc2)c(Cl)c1 |
| > 1 µM | CC[C@H](NC(=O)c1nccs1)c1cnc(Nc2ccc(C)nc2)c(Cl)c1 |

Each compound was assayed against T1, Metabotropic glutamate receptor 5 (assay: Negative allosteric modulator activity against human mGluR5 expressed in HEK293 cells assessed as inhibition of glutamate-induced inositol phosphate accumulation at 100 nM by IP-one HTRF assay). Conditions: not given.
Type: functional, cell-based
Target sequence in this assay (P41594 21-1212 limits assumed): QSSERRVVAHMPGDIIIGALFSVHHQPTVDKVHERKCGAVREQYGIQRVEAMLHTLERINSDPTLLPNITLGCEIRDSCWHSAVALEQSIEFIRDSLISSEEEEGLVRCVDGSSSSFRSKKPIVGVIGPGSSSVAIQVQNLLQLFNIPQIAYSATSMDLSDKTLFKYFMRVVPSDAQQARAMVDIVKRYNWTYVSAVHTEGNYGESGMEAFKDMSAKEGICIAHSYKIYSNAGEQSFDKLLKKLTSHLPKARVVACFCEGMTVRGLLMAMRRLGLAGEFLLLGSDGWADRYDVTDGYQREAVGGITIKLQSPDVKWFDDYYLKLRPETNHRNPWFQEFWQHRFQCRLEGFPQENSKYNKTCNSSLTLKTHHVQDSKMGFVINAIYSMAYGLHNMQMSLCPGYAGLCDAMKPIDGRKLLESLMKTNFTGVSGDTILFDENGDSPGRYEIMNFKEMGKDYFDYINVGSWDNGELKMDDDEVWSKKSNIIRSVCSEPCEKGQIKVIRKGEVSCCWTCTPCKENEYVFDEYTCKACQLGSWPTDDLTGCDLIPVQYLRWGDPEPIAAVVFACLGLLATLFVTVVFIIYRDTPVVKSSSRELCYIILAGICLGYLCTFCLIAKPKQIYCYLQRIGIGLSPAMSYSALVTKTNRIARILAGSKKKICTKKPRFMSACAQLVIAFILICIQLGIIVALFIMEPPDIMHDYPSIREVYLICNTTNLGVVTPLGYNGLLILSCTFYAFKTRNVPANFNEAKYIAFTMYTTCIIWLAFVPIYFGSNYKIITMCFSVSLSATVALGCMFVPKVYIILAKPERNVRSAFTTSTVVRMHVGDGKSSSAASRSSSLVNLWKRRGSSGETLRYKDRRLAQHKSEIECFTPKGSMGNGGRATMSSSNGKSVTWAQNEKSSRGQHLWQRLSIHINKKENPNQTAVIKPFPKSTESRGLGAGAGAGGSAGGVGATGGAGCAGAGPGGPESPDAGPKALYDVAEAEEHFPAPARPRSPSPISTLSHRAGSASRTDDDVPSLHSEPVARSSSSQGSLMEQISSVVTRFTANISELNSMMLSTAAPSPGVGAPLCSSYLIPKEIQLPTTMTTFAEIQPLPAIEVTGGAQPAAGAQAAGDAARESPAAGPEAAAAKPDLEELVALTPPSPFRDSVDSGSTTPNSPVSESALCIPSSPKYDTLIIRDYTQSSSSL

| inhibition | SMILES |
| --- | --- |
| 31% | CCC[C@@H](NC(=O)c1nccs1)c1cnc(Nc2ccc(C(F)(F)F)nc2)c(Cl)c1 |
| 49% | CCC[C@@H](NC(=O)c1ncc(C)s1)c1cnc(Nc2ccc(C)nc2)c(Cl)c1 |
| 30% | CCC[C@@H](NC(=O)c1ccccc1)c1cnc(Nc2ccc(C)nc2)c(Cl)c1 |

What follows are compounds tested on Mus musculus (assay: Anxiolytic-like activity in mouse model of stress-induced hyperthermia assessed as reduction in stress-induced hyperthermia response at 1 mg/kg, po dosed 1 hr before first rectal temperature measurement). Conditions: not given.
Type: functional, organism-based
Summary of the method: as §1

| SMILES | Activity |
| --- | --- |
| C=CC[C@@H](NC(=O)c1nccs1)c1cnc(Nc2ccc(C)nc2)c(Cl)c1 | Active |
